Test [1] concerns PC-3. The test is described as follows: Cytotoxicity against human PC3 cells assessed as reduction in cell viability at 10 uM after 24 to 48 hrs by resazurin-based prestoblue assay. The test is classed as functional. In short, it runs like this:
(§1)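 PC3 human prostate cancer cells (express LPA1 receptor) seeded at 5,000/well, cultured 24 and 48 h, then treated with LPE analogues at 5, 10, 25 or 50 μM for 24 or 48 h. Viability read with resazurin-based PrestoBlue reagent and expressed as % of untreated control (100%). Means ± SD of at least three independent experiments; P < 0.05 versus control.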

In test [2] the test system is PC-3. As to the kind of experiment: Cytotoxicity against human PC3 cells assessed as reduction in cell viability at 5 uM after 24 to 48 hrs by resazurin-based prestoblue assay. Format: functional. A digest of the protocol: as §1
Test [3] is described as follows: (§2) Cytotoxicity against human PC3 cells assessed as reduction in cell viability at 25 uM after 48 hrs by resazurin-based prestoblue assay. The test is classed as functional, PC-3. A digest of the protocol: as §1
A short description of test [4]: (§3) Cytotoxicity against human PC3 cells assessed as reduction in cell viability at 50 uM after 48 hrs by resazurin-based prestoblue assay. Format: functional, PC-3. In short, it runs like this: as §1
For test [5], the system named is PC-3. As to the kind of experiment: (§4) Cytotoxicity against human PC3 cells assessed as reduction in cell viability at 10 uM after 48 hrs by resazurin-based prestoblue assay. The test is classed as functional. A digest of the protocol:
as §1

The subject of test [6] is PC-3. Described as §2. The test is classed as functional. In short, it runs like this: as §1
The subject of test [7] is PC-3. The test is described as §3. The test is classed as functional. In short, it runs like this: as §1
For test [8], the system named is PC-3. As to the kind of experiment: Cytotoxicity against human PC3 cells assessed as reduction in cell viability at 50 uM after 24 to 48 hrs by resazurin-based prestoblue assay. The test is classed as functional. A digest of the protocol:
as §1

Test [9] is described as follows: as §4. The test is classed as functional, PC-3. A digest of the protocol: as §1
A short description of test [10]: Cytotoxicity against human PC3 cells assessed as reduction in cell viability at 10 uM after 24 hrs by resazurin-based prestoblue assay. The test is classed as functional, PC-3. In short, it runs like this:
as §1

From ChEMBL document CHEMBL3822448, “The chemical synthesis and preliminary biological studies of phosphodiester and phosphorothioate analogues of 2-methoxy-lysophosphatidylethanolamine” (2016) come the findings set out here.

Calls of active or inactive are those of the source. The rule behind the calls is not given here.

In the case of `CCCCCCCCCCCCCCCC(=O)OCC(COP(=O)(S)OCCN)OC` (configuration not stated), the result in test [1] and in [2] was inactive. Moreover, the Activity in test [3] was found to be 79.1%; in [4] it was 70%.
As to `CCCCCCCCCCCCCC(=O)OCC(COP(=O)(S)OCCN)OC` (mixture of isomers), the outcome in [1] and in test [2] was inactive. The Activity is reported as 59.8% in test [3] and 43.8% in test [4].
`CCCCCCCC/C=C\CCCCCCCC(=O)OCC(COP(=O)(O)OCCN)OC` (mixture of isomers): the outcome in test [1] and in test [2] was inactive. Besides, the result in test [5], in [6] and in [7] was Active.
On to `CCCCCCCC/C=C\CCCCCCCC(=O)OCC(COP(=O)(S)OCCN)OC` (mixture of isomers), for which the result in [1], in test [8] and in [2] was inactive.
For the compound `CCCCCCCCCCCCCCCCCC(=O)OCC(COP(=O)(S)OCCN)OC` (mixture of isomers), the outcome in [1], in [8] and in test [2] was inactive.
Consider `CCCCCCCCCCCCCCCC(=O)OCC(COP(=O)(O)OCCN)OC` (racemic), for which the outcome in test [2] was inactive. In addition, the Activity in test [9] is on record as 78.8%; in test [3] it was 49.5%; in [4] it was 24.9%.
As to `CCCCCCCCCCCCCC(=O)OCC(COP(=O)(O)OCCN)OC` (racemic), the Activity in test [10] is given as 68.2%; in test [9], 59.8%; in test [3] it was 22.7%; in [4] it was 6.3%.
With `CCCCCCCCCCCCCCCCCC(=O)OCC(COP(=O)(O)OCCN)OC` (racemic), the result in [1] and in test [2] was inactive. For the same compound, the result in [5], in [6] and in test [7] was Active.
